Results published in ChEMBL document CHEMBL2424586, “Polyoxygenated cinnamoylcoumarins as conformationally constrained analogs of cytotoxic diarylpentanoids: synthesis and biological activity” (Eur J Med Chem, 2013).

Legend:
K562 = assay: Cytotoxicity against human K562 cells after 72 hrs by MTT assay; format: functional, cell-based; settings: K562, 72 h
Method in brief: (§1)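 MCF-7 grown as monolayer, K562 and MOLT-4 in suspension; seeded at 30,000, 40,000 and 40,000 cells/ml respectively and incubated overnight at 37 °C. Compounds dissolved in DMSO, diluted in medium, final DMSO ≤0.5%; cisplatin as reference.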

[1] = Antioxidant activity assessed as ferric ion reducing ability after 20 mins by FRAP assay; format: functional
Method in brief: (§2)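 FRAP reagent: acetate buffer (300 mM, pH 3.6), TPTZ (10 mM in 40 mM HCl) and FeCl3 (20 mM) at 10:1:1, diluted to 1/3 with methanol and pre-warmed to 37 °C. Diluted compound added, 20 min at 37 °C, A593. Values read from FeSO4·7H2O calibration curve; quercetin as reference.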

MOLT-4 = assay: Cytotoxicity against human MOLT4 cells after 72 hrs by MTT assay; format: functional, cell-based; settings: MOLT-4, 72 h; method in brief: as §1
MCF7 = assay: Cytotoxicity against human MCF7 cells after 72 hrs by MTT assay; format: functional, cell-based; settings: MCF7, 72 h; method in brief: as §1
[2] = test system: Radical scavenging activity; assay: Antioxidant activity assessed as DPPH free radical scavenging activity after 30 mins; format: functional
Rattus norvegicus = species: Rattus norvegicus; assay: Reduction of total thiol content in Wistar rat liver mitochondria after 1 hr by DTNB method; format: functional
Method in brief: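 Wistar rat liver mitochondria isolated by differential centrifugation (1500 × g, then 10,000 × g, 10 min, 4 °C) and suspended in Tris-HCl 0.05 M/sucrose 0.25 M/KCl/MgCl2/Na2HPO4, pH 7.4. Protein by Bradford. Mitochondria (1 mg/mL) exposed 1 h to compound, then total thiols measured by DTNB at 412 nm against a GSH standard curve; mean ± SD, n = 3.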

[3] = Antioxidant activity assessed as ferric ion reducing ability after 20 mins by FRAP assay relative to quercetin; format: functional; method in brief: as §2

With `COc1cccc(COc2ccc3cc(C(=O)/C=C/c4c(Cl)cccc4Cl)c(=O)oc3c2)c1` as the molecule, how does the IC50 (K562) read?
The IC50 was 15.6 µM.

What about the Activity [1] of the same molecule?
The Activity was 5.3 mM.

What about the IC50 (MOLT-4) of the same molecule?
Its IC50 is 12.5 µM.

What about the IC50 (MCF7) of the same molecule?
Its IC50 is 10.1 µM.

What about the IC50 [2] of the same molecule?
The IC50 was 940 µM.

For `COc1cccc(/C=C/C(=O)c2cc3ccc(O)cc3oc2=O)c1OC`, which IC50 (K562) is on record?
Its IC50 is 14.6 µM.

And the Activity (Rattus norvegicus)?
Its Activity is “Dose-dependent effect”.

What about the Activity [1] of the same molecule?
Its Activity is 25.2 mM.

What about the IC50 (MOLT-4) of the same molecule?
Its IC50 is 7 µM.

And the IC50 (MCF7)?
The IC50 was 16.6 µM.

And the IC50 [2]?
The IC50 was 150 µM.

What about the fold change (FC) [3] of the same molecule?
The fold change (FC) was 0.3.

Which results are given for `O=C(/C=C/c1ccc2c(c1)OCO2)c1cc2cc(OCc3ccccc3)ccc2oc1=O`?
IC50 (K562): > 50 µM; Activity [1]: 12.6 mM; IC50 (MOLT-4): > 50 µM; IC50 (MCF7): > 50 µM; IC50 [2]: 570 µM

Which IC50 (K562) does the source give for `O=C(/C=C/c1ccc2c(c1)OCO2)c1cc2cc(O)ccc2oc1=O` here?
Its IC50 is 14.6 µM.

What about the Activity [1] of the same molecule?
The Activity was 15.3 mM.

And the IC50 (MOLT-4)?
The IC50 was 2 µM.

What about the IC50 (MCF7) of the same molecule?
Its IC50 is 9.7 µM.

And the IC50 [2]?
The IC50 was 480 µM.

With `COc1cccc(COc2ccc3cc(C(=O)/C=C/c4ccc(C)cc4)c(=O)oc3c2)c1` as the molecule, how does the IC50 (K562) read?
Its IC50 is over 50 µM.

And the Activity [1]?
Its Activity is 6.6 mM.

And the IC50 (MOLT-4)?
Its IC50 is over 50 µM.

And the IC50 (MCF7)?
Its IC50 is over 50 µM.

And the IC50 [2]?
Its IC50 is 2630 µM.

For `O=C(/C=C/c1ccc2c(c1)OCO2)c1cc2ccc(O)cc2oc1=O`, which IC50 (K562) is on record?
The IC50 was 31.7 µM.

And the Activity [1]?
The Activity was 13.7 mM.

And the IC50 (MOLT-4)?
The IC50 was 26.2 µM.

And the IC50 (MCF7)?
Its IC50 is 38.9 µM.

And the IC50 [2]?
Its IC50 is 540 µM.

Which results are given for `COc1cc(/C=C/C(=O)c2cc3cc(OCc4ccccc4)ccc3oc2=O)cc(OC)c1OC`?
IC50 (K562): 66.4 µM; Activity [1]: 8.1 mM; IC50 (MOLT-4): 10.3 µM; IC50 (MCF7): 26.5 µM; IC50 [2]: 1150 µM

For `COc1cccc(COc2ccc3cc(C(=O)/C=C/c4cc(OC)ccc4OC)c(=O)oc3c2)c1`, which IC50 (K562) is on record?
The IC50 was 35.1 µM.

And the Activity [1]?
The Activity was 9.5 mM.

What about the IC50 (MOLT-4) of the same molecule?
Its IC50 is 13.8 µM.

And the IC50 (MCF7)?
The IC50 was over 100 µM.

And the IC50 [2]?
The IC50 was 750 µM.

What does the source list for `COc1cccc(COc2ccc3cc(C(=O)/C=C/c4cccc(OC)c4OC)c(=O)oc3c2)c1`?
IC50 (K562): 45.5 µM; Activity [1]: 7.6 mM; IC50 (MOLT-4): 22.8 µM; IC50 (MCF7): 35.1 µM; IC50 [2]: 720 µM

With `COc1ccc(/C=C/C(=O)c2cc3ccc(OCc4cccc(OC)c4)cc3oc2=O)cc1` as the molecule, how does the IC50 (K562) read?
Its IC50 is over 100 µM.

What about the Activity [1] of the same molecule?
Its Activity is 14.3 mM.

What about the IC50 (MOLT-4) of the same molecule?
The IC50 was over 100 µM.

And the IC50 (MCF7)?
The IC50 was over 100 µM.

What about the IC50 [2] of the same molecule?
The IC50 was 930 µM.

For `COc1cccc(COc2ccc3cc(C(=O)/C=C/c4ccc(Cl)cc4Cl)c(=O)oc3c2)c1`, which Activity [1] is on record?
The Activity was 7.1 mM.

What about the IC50 [2] of the same molecule?
Its IC50 is 480 µM.

What does the source list for `COc1cccc(/C=C/C(=O)c2cc3cc(OCc4ccccc4)ccc3oc2=O)c1OC`?
IC50 (K562): 48.9 µM; Activity [1]: 4.4 mM; IC50 (MOLT-4): 23.6 µM; IC50 (MCF7): 21.3 µM; IC50 [2]: 1270 µM

Which IC50 (K562) does the source give for `COc1cccc(COc2ccc3cc(C(=O)/C=C/c4ccccc4)c(=O)oc3c2)c1` here?
Its IC50 is over 100 µM.

What about the Activity [1] of the same molecule?
The Activity was 10.4 mM.

What about the IC50 (MOLT-4) of the same molecule?
The IC50 was over 100 µM.

What about the IC50 (MCF7) of the same molecule?
Its IC50 is 33.7 µM.

What about the IC50 [2] of the same molecule?
Its IC50 is 890 µM.

For `COc1cccc(/C=C/C(=O)c2cc3cc(O)ccc3oc2=O)c1OC`, which IC50 (K562) is on record?
The IC50 was 17.3 µM.

And the Activity [1]?
Its Activity is 25.7 mM.

And the IC50 (MOLT-4)?
The IC50 was 6.7 µM.

And the IC50 (MCF7)?
The IC50 was 8.8 µM.

What about the IC50 [2] of the same molecule?
The IC50 was 160 µM.

What about the fold change (FC) [3] of the same molecule?
The fold change (FC) was 0.3.

For `COC(=O)c1ccc(/C=C/C(=O)c2cc3cc(O)ccc3oc2=O)cc1`, which IC50 (K562) is on record?
The IC50 was 15.8 µM.

What about the IC50 (MOLT-4) of the same molecule?
Its IC50 is 7.1 µM.

What about the IC50 (MCF7) of the same molecule?
Its IC50 is 1.3 µM.

With `COc1cc(/C=C/C(=O)c2cc3ccc(O)cc3oc2=O)cc(OC)c1OC` as the molecule, how does the IC50 (K562) read?
The IC50 was 7.3 µM.

And the Activity (Rattus norvegicus)?
Its Activity is “Dose-dependent effect”.

What about the Activity [1] of the same molecule?
Its Activity is 8.7 mM.

What about the IC50 (MOLT-4) of the same molecule?
Its IC50 is 3.8 µM.

What about the IC50 (MCF7) of the same molecule?
Its IC50 is 8.8 µM.

What about the IC50 [2] of the same molecule?
The IC50 was 190 µM.

For `O=c1c(O)c(-c2ccc(O)c(O)c2)oc2cc(O)cc(O)c12` [QUERCETIN], which Activity [1] is on record?
The Activity was 87.1 mM.

What about the IC50 [2] of the same molecule?
Its IC50 is 8.12 µM.

Which IC50 (K562) does the source give for `COc1cc(/C=C/C(=O)c2cc3cc(O)ccc3oc2=O)cc(OC)c1OC` here?
The IC50 was 8.8 µM.

What about the Activity [1] of the same molecule?
Its Activity is 9.6 mM.

What about the IC50 (MOLT-4) of the same molecule?
Its IC50 is 3.9 µM.

And the IC50 (MCF7)?
The IC50 was 10.9 µM.

What about the IC50 [2] of the same molecule?
Its IC50 is 180 µM.

What does the source list for `COC(=O)c1ccc(/C=C/C(=O)c2cc3ccc(O)cc3oc2=O)cc1`?
IC50 (K562): 4.4 µM; IC50 (MOLT-4): 3.7 µM; IC50 (MCF7): 5.5 µM

For `COc1cccc(COc2ccc3cc(C(=O)/C=C/c4ccc5c(c4)OCO5)c(=O)oc3c2)c1`, which IC50 (K562) is on record?
Its IC50 is 22.8 µM.

And the Activity [1]?
The Activity was 7.5 mM.

What about the IC50 (MOLT-4) of the same molecule?
Its IC50 is over 100 µM.

And the IC50 (MCF7)?
The IC50 was over 100 µM.

And the IC50 [2]?
The IC50 was 460 µM.
